A short description of series [1]: Apparent permeability in dog MDCK cells measured after 150 mins. The class given is ADME, cell-based, Canis lupus familiaris. The procedure, abridged:
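MDCK cells (passage 20-35) seeded at 5×10^4 cells/well on 0.4 µm Transwell inserts and grown 4-5 days to confluence. Monolayers washed with HBSS pH 7.4 and equilibrated 30 min. Compound added apically or basolaterally; receiver side sampled at 150 min, then frozen and lyophilized. TEER checked afterward for monolayer integrity.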

Series [2] can be described thus: Inhibition of recombinant EpsteinBarr virus Transmembrane domain 5 of latent membrane protein 1 transformed into Escherichia coli FHK12 cells assessed as disruption of oligomerization by measuring ToxR transcription activity assay. Further details: species or system human gammaherpesvirus 4.
The next series concerns Escherichia coli. Kind of series: Antibacterial activity against Escherichia coli FHK12. Type of series: ADME, organism-based. In short, it runs like this: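 FHK12 E. coli transformed by heat shock (42 °C, 90 s) with the ToxR7-TMD-5 plasmid. Grown in LB with 0.0025% arabinose and 30 µg/mL chloramphenicol plus a range of test-compound concentrations, shaken at 37 °C for 20 h, five replicate cultures. Growth read as OD at 600 nm.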

Series [3] is described as follows: Binding affinity to EpsteinBarr virus Transmembrane domain 5 of latent membrane protein 1 assessed as dissociation constant by spectrofluorimetric analysis. On the set-up: species or system human gammaherpesvirus 4.
The subject of another series is human gammaherpesvirus 4. The series can be described thus: Potency index, ratio of IC50 of pentamidine to IC50 of compound for inhibition of recombinant EpsteinBarr virus Transmembrane domain 5 of latent membrane protein 1 transformed into FHK12 cells by ToxR assay. In short, it runs like this:
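ToxR7-TMD-5 plasmid heat-shocked into FHK12 E. coli; cultures in LB with 0.0025% arabinose and 30 µg/mL chloramphenicol with graded compound concentrations, five replicates, shaken 37 °C for 20 h. Cells lysed with Z buffer/SDS, then ONPG (0.4% w/v) added; β-galactosidase followed at 405 nm for 20 min at 28 °C.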

With `N=C(N)c1ccc(C(=O)NCCCNC(=O)c2ccc(C(=N)N)cc2)cc1`, in series [1], the Papp at 2.5 h was determined as 1.07 ×10⁻⁶ cm/s. In addition, the IC50 (in series [2]; in the series on Escherichia coli) was more than 200 µM in each case.

For `N=C(N)c1ccc(NC(=O)CCCCC(=O)Nc2ccc(C(=N)N)cc2)cc1`, the dissociation constant Kd in series [3] was 8.9 µM. Further, the values for the IC50 (in series [2]; in the series with Escherichia coli) were 42 µM and more than 200 µM, respectively.

In the case of `N=C(N)c1ccc(NCCCCCNc2ccc(C(=N)N)cc2)cc1`, in series [3], the Kd came out at 7.3 µM. Further, the results for the IC50 (in series [2]; with Escherichia coli) were 31.2 µM and more than 200 µM, respectively.

In the case of `N=C(N)c1ccc(NC(=O)CCC(=O)Nc2ccc(C(=N)N)cc2)cc1`, in series [3], the Kd worked out at 13.5 µM. The figures for the IC50 (in series [2]; in the series with Escherichia coli) were 112 µM and more than 200 µM, respectively.

In the case of `N=C(N)c1ccc(NC(=O)CCCC(=O)Nc2ccc(C(=N)N)cc2)cc1`, in series [1], the Papp at 2.5 h worked out at 4.28 ×10⁻⁶ cm/s. Also, in the series with human gammaherpesvirus 4, the Ratio IC50 worked out at 15. The dissociation constant Kd in series [3] was found to be 2.6 µM. In addition, the concentration for half-maximal inhibition (IC50) amounted to 0.6 µM in series [2] and 56.4 µM with Escherichia coli.

(Values after ChEMBL document CHEMBL4732186, “Targeting the transmembrane domain 5 of latent membrane protein 1 using small molecule modulators” (Eur J Med Chem, 2021).)
